Assay results pooled from the literature.
Protocols differ between the studies behind these lines.
Target: Tyrosine-protein kinase CSK (CSK, Homo sapiens, UniProt P41240)

SMILES | observed | method | tested at | remaining binding
Nc1c(C(=O)NCc2ccc(C(=O)NCCCC3CCCCC3)cc2)cnn1-c1ccccc1 | cell-free assay | competition with immobilised ligand | 0.1 µM | 100%
Nc1ncc2c(n1)-c1c([nH]c3ccc(C#CC4CC4)cc13)CCCC2 | binding | competition with immobilised ligand | 1 µM | 96%
CC(C)CC(=O)N1CCc2nc(-c3ccc(Br)cc3)nc(N(C)Cc3ccccc3)c2C1 | cell-free assay | competition with immobilised ligand | 0.1 µM | 100%
CN(CCCC(F)(F)F)c1nccc(-c2cnn3ncccc23)n1 | binding |  | 1 µM | 91%
O=C(NCCCC1CCCCC1)c1ccc(CNC(=O)c2cnn(-c3ccccc3)c2C(F)(F)F)cc1 | cell-free assay | competition with immobilised ligand | 0.1 µM | 100%
c1cnn2ncc(-c3ccnc(N4CCC45COC5)n3)c2c1 | binding |  | 1 µM | 88%
O=C(c1ccc(Nc2ncc(Cl)c(-c3ccc(Cl)s3)n2)cc1)N1CCC(N2CCCC2)CC1 | binding | competition with immobilised ligand | 1 µM | 75%
F[C@@H]1CCN(c2nccc(-c3cnn4ncccc34)n2)C1 | binding |  | 1 µM | 100%
CC(=O)C1=C(C)N(c2cccc(C(F)(F)F)c2)C(=O)N[C@@H]1c1ccc(C#N)nc1 | cell-free assay | competition with immobilised ligand | 1 µM | 90%
N[C@@H]1CCN(c2nccc(-c3cnn4ncccc34)n2)C1 | binding |  | 1 µM | 94%
O=C(c1ccc(Nc2nccc(-c3cc4ccccc4s3)n2)cc1)N1CCC(N2CCCC2)CC1 | binding | competition with immobilised ligand | 1 µM | 100%
COc1ncc2cc3ccccc3nc2c1C#N | cell-free assay | competition with immobilised ligand | 5 µM | 100%
CN(C)c1ncc(F)c(-c2cnn3ncccc23)n1 | binding |  | 1 µM | 98%
O=C1CCc2cc(Nc3cc(OC4CCOCC4)c([N+](=O)[O-])cc3Cl)ccc2N1 | cell-free assay | competition with immobilised ligand | 1 µM | 98%
CCN1CCN(Cc2ccc(C(=O)Nc3ccc(C)c(Oc4ccc5c(c4)CC(=O)N5)c3)cc2C(F)(F)F)CC1 | binding | competition with immobilised ligand | 1 µM | 100%
COc1cnc(Nc2cccc(S(N)(=O)=O)c2)nc1N1CCN(c2ccccc2)CC1 | binding | competition with immobilised ligand | 1 µM | 100%
O=C(c1ccc(Nc2ncc(Cl)c(-c3cc4ccccc4s3)n2)cc1)N1CCC(N2CCCC2)CC1 | binding | competition with immobilised ligand | 1 µM | 87%
Cc1ccc(-n2nc(C(C)(C)C)cc2NC(=O)Nc2ccc(-n3c(N)c(C(N)=O)c4nc5ccc(NCCCN)cc5nc43)cc2)cc1 | cell-free assay | competition with immobilised ligand | 1 µM | 0.65%
O=C(Nc1c[nH]nc1C(=O)NC1CCNCC1)c1cc(F)cc(F)c1 | binding | competition with immobilised ligand | 1 µM | 100%
O=C(Nc1cnc(Oc2ccc(F)cc2)nc1)N1CCc2ncccc2[C@@H]1c1ccc(F)cc1 | cell-free assay | competition with immobilised ligand | 1 µM | 100%
C[C@@H]1CCN(c2nccc(-c3cnn4ncccc34)n2)C1 | binding |  | 1 µM | 89%
